The values that follow come from the EternaBench riboswitch data.

The series relates to MS2 coat protein. Description: apparent Kd, MS2 coat protein; higher = weaker binding; RNA-MaP array; FMN 200 µM where present. Summed up: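 Apparent Kd: the median of filtered binding-curve fits from single clusters. Designs were transcribed on Illumina sequencing-chip clusters by stalled E. coli RNA polymerase and titrated with SNAP-549-labelled MS2 coat protein from 0.7 or 1.5 nM, doubling to 3 µM, in 100 mM Tris-HCl pH 7.5, 80 mM KCl, 4 mM MgCl2, BSA, DTT, yeast tRNA and Tween-20. Each series ran without and then with constant ligand, and green signal was normalised to red-channel RNA signal and control-cluster median Fmax.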

The mark [1] stands for this setting: designed as: OFF switch for flavin mononucleotide, no ligand.
Setting [2] is: ligand present: flavin mononucleotide, designed as: OFF switch for flavin mononucleotide.
Setting [3] is: designed as: ON switch for flavin mononucleotide, no ligand.
Where [4] appears, read: ligand present: flavin mononucleotide, designed as: ON switch for flavin mononucleotide.

On to “CAGAGGAUGUAAGGAUAUCGUCAGGAAUACUGACGAGAAGGUACAUGAGGAUCACCCAUGUAACUCUAAUAAUAAUAACCUCUG”, for which the “apparent Kd” value reads like this: under setting [1], 12.6 nM; under setting [2], 16.4 nM.
In the case of “AGUGGGCUAGGAUAUCGAUGAACUCACAUGAGGAUCACCCAUGUGUCUUCGGUGGGCUCACGAGAAGGAGUAAGUU”, the “apparent Kd” value under setting [1] turned out to be 17.6 nM and the “apparent Kd” value under setting [2] came to 23.2 nM.
With “CGUUUAUUUAUGGGUUUAGAUUAUGAGGAUAUCAUUUUUUUAUACAUGAGGAUCACCCAUGUUACUGAGAAGGCAUAAUUAACG”, the “apparent Kd” value reads like this: under setting [3], 16.4 nM; under setting [4], 7.09 nM.
In the case of “GGUUAAUAUCGAGGAUAUGUCUAGACACAUGAGGAUCACCCAUGUAUGUGUAUAGAAGGCGAUAUUAACAGCAUGUUACAUGCC”, the “apparent Kd” value runs as follows: under setting [3], 38.1 nM; under setting [4], 16.8 nM.
“UUGGUACAUGAGGAUCACCCAUGUGGGUCGGUCGCAGGAUAUGCCCGUGGGCGCUUGCGGGCAGAAGGGUGCCGUA”: the “apparent Kd” value reads like this: under setting [3], 392 nM; under setting [4], 102 nM.
Regarding “CCAUGGCAUGUAGGAUAUAUCUGACAAAGUCAGAUAGAAGGACAUGAGGAUCACCCAUGUAAACCGAAAGGAACAUAGCCAUGG”, the “apparent Kd” value was 6.36 nM under setting [1] and 6.96 nM under setting [2].
Regarding “GGGAGUGGAGGGAAUAACAUGAGGAUCACCCAUGUAUGGGAGAGAAGGCAGGUCGGAGGGCGGUCUGAGGAUAUUUAGACUCCU”, the “apparent Kd” value is, setting by setting: under setting [3], 8.96 nM; under setting [4], 7.43 nM.
Turning to “UUAUUUUUACAGAAGGUUUAAUAAUAUGUAUGAGAAGGAUAUGUAACAUGAGGAUCACCCAUGUUUUGUCUAUAUGAGGAUCAU”, the “apparent Kd” value is, setting by setting: under setting [1], 8.2 nM; under setting [2], 7.9 nM.
“AGGUCAACCACAGGAUAUGGCUAGCAUAGCUAGCCAGAAGGGUGGUCAUUUCCAUGUAAAUACAUGAGGAUCACCCAUGUAUCC”: the “apparent Kd” value was 126 nM under setting [3] and 41.1 nM under setting [4].
“UAAAAGACUAGCAAAUAAGUUCCACAUGAGGAUCACCCAUGUCAGGAUAUGAGCAGCAAAGCUGCUCAGAAGGGAUAGCUAGUC”: the “apparent Kd” value is 6.45 nM under setting [1] and 6.39 nM under setting [2].
Take “GAACGAUUGCCUACAUGAGGAUCACCCAUGUGGCUGACAAGCAGAAGGGCGGGUUUCAUUCUCCCGUAGGAUAUGCGCGUUCCA”: the “apparent Kd” value by setting is: under setting [3], 6.89 nM; under setting [4], 5.14 nM.
As to “ACUAAUAGAGGAUAUACAGUUUAUUACAUGAGGAUCACCCAUGUUCUUCAAUGUAUAUAAGUAGAAGGCUAUGGAA”, the “apparent Kd” value under setting [1] turned out to be 43.3 nM and the “apparent Kd” value under setting [2] was found to be 187 nM.
The corresponding values for “UGUGUGUGAGGAUAUACAUGAGGAUCACCCAUGUAGCGCGCGCGUAUUCGUGUGUGUUGUAGAAGGCGCGCGCG” are 33 nM and 30.5 nM.
As for “AGCCUGAGUCGAGGAUAUUAUGGAUCAAUUAAUACAUGAGGAUCACCCAUGUAAUUAAUUUAACAUGAGAAGGUGACUCAGGCA”, the “apparent Kd” value under setting [3] was 11.3 nM and the “apparent Kd” value under setting [4] worked out at 12.9 nM.
With “CUCGUGUUAGGAUAUCGUGGCUGGGCUGGGACGUCCGAUCGCGAGAAGGGACAUGAGGAUCACCCAUGUAAAAC”, the “apparent Kd” value came to 36.7 nM under setting [1] and 86 nM under setting [2].
With “AAUAACAGAGGAUAUACUGUUUUAUGUGUUUAUUGUUUUGAACAUGAGGAUCACCCAUGUAGAAGGCUGAGUAA”, the “apparent Kd” value came to 27.8 nM under setting [1] and 28.2 nM under setting [2].
Take “UCAGGAGUCACAGGAUAUCCGGCGUAGCACACAGGAGAAGGGUGAUCACGAGCACAUGAGGAUCACCCAUGUGACAUUUGUGAG”: the “apparent Kd” value reads like this: under setting [3], 40.4 nM; under setting [4], 50.7 nM.
In the same order, the values of “ACAUGAGGAUCACCCAUGUUCACAUAGGAUAUUGAUUAUAUUGGUUUAAGAAUAGUAAUUGACCACAAGAAGGAUGCCUGAUCU” are 12.2 nM and 9.7 nM.
With “GCCGUAAAUGUGAGGAUAUACCUAUGGAAACAUAGGUAGAAGGCACAUGAGGAUCACCCAUGUCCUUAAUCGGC”, the “apparent Kd” value came out at 447 nM under setting [1] and 406 nM under setting [2].
“ACCCGACAUGAGGAUCACCCAUGUAAACAAUCAUGAGGAUAUCCGGAGCAAGUGCUCCAGGGAGAAGGCAUAAAAG”: the “apparent Kd” value is, setting by setting: under setting [3], 76.3 nM; under setting [4], 42.2 nM.
For the sequence “UUAUUAUAUGUAGGAUAUGCAUAUUAUUAUUAUGCAGAAGGACAUGAGGAUCACCCAUGUAUAUUAUUGUUAUAUAUUAUAUAU”, the “apparent Kd” value is 24.8 nM under setting [1] and 39.3 nM under setting [2].
In the same order, the values of “GUGUGCAGAGGAUAUACAGAGGAAAAGAAGAAAGAAGAGGGACAUGAGGAUCACCCAUGUAGAAGGCUGAGUGU” are 33.9 nM and 35.2 nM.
Consider “CAGCGAUAGCUGAACAAUCUAUCUGAGGAUAUUCAUAUUAAAACAUGAGGAUCACCCAUGUAUUGGGAGAAGGCAGAUAGAUUG”, for which the “apparent Kd” value stood at 42.1 nM under setting [3] and 6.53 nM under setting [4].
As for “CUGGUUAGUCAGGAUAUCGUGUGGGUAAUUGUACGAGAAGGGACGACAUGAGGAUCACCCAUGUGGUCUUUGGG”, the “apparent Kd” value under setting [1] came out at 24.8 nM and the “apparent Kd” value under setting [2] was 56.2 nM.
Regarding “UCCAGAUCGCGAGGUAGGAGUAGCAGAAGGCGACCGGUGCCAGAUGACAUGAGGAUCACCCAUGUCGAGGAUAUGCUACAGAAU”, the “apparent Kd” value under setting [1] is 6.49 nM and the “apparent Kd” value under setting [2] amounted to 13.2 nM.
The corresponding values for “GAAUAAUUGAUCCUUUUUUAUUACAUGAGGAUCACCCAUGUGCAGGAUAUCGAUUGUUGUAGUUUCGAGAAGGGCAAGAACUGU” are 187 nM and 280 nM.
As for “ACGUGUUAUACAGGAUAUGUAUAGGUAUAAUCAUACAGUUAUUAAUUAAUGACAGAAGGGUAAACAUGAGGAUCACCCAUGUCA”, the “apparent Kd” value amounted to 511 nM under setting [1] and 248 nM under setting [2].
The corresponding values for “UAAGUUUAGGUAGGAUAUACUUUCAAUUUCUCUUUCCUUACAUGAGGAUCACCCAUGUUUACAUUGUAGAAGGACCACUAUGUU” are 31.8 nM and 26.8 nM.
“GGUGUCAUCGAGAAGGCCUCAACAUGAGGAUCACCCAUGUUGUAAUAUGGGAGGAUAUCGAUGAUACAGCUACGUUUCGUAGCC”: the “apparent Kd” value under setting [3] was 20.7 nM and the “apparent Kd” value under setting [4] was found to be 6.23 nM.
The corresponding values for “GUGGUCAGACAUGAGGAUCACCCAUGUGGAAUAAAUAAGGAAUAGGAUAUCGAAUAUAGGAUAUACGAGAAGGGUUGGUUGGUG” are 121 nM and 131 nM.
As for “GGAUGUGUGUAAGGAUAUGCAUCACUGAGAAAUUUAGUGAGGAAGAUCACAUGAGGAUCACCCAUGUAGAAGGUACACACGUGG”, the “apparent Kd” value runs as follows: under setting [1], 10.8 nM; under setting [2], 52.7 nM.
For the sequence “CGCUAAGAUGGGUUUAAUGGAGCAUAGGAUAUGCUUGUACAUGAGGAUCACCCAUGUUAUAUUGUGCAGAAGGGUGCAUUUGCG”, the “apparent Kd” value came out at 457 nM under setting [3] and 158 nM under setting [4].
On to “UAUUUACAUGAGGAUCACCCAUGUUAGGAUAUGUUUCUAUCGUCGAAAGAUGAUAUUUGCAGAAGGGACUUUAU”, for which the “apparent Kd” value reads like this: under setting [1], 27.6 nM; under setting [2], 25.1 nM.
The corresponding values for “UUGAUGUCAUCAGGAUAUAGUAUUUAAGACAUAUAUUUUUUCAAACAUGAGGAUCACCCAUGUCGCUAGAAGGGAUUAUAGAUU” are 41 nM and 35.6 nM.
Consider “UUGGACGUCGUAGGGUAUGUAGGAUAUUCCUACAUGAGGAUCACCCAUGUUGACAUGGAAGAAGGACAGAAGGACGAUGUCCAU”, for which the “apparent Kd” value turned out to be 106 nM under setting [3] and 4.37 nM under setting [4].
In the same order, the values of “AAAACAUGAGGAUCACCCAUGUUAAGAUCGGUUAAUAGAAGUGAGGAUAUACGAAGUUAAAGCUGGUAGAAGGCACUGGGUACA” are 29.2 nM and 26.5 nM.
Turning to “GUGAAACAUGAGGAUCACCCAUGUGAGGAUAUGUUUUAGUACUGCAGACAGUACAUCUAUAGAAGGCACAAUGG”, the “apparent Kd” value under setting [1] is 38.9 nM and the “apparent Kd” value under setting [2] worked out at 70.7 nM.
As for “CGCACUAUACAUGAGGAUCACCCAUGUAAUUAUGAGAUAGUCAGAAGGCAUUAUUAGUGAUUUAAUGAGGAUAUGAAUAGUGCG”, the “apparent Kd” value was determined as 79.8 nM under setting [3] and 11.2 nM under setting [4].
For “CUGUUCACCAGUGGGCGACCACAUGAGGAUCACCCAUGUAGGGAGGAUAUGCCCGCGCAGCUGUAGCAGAAGGCCCUGCAAAUC”, the “apparent Kd” value under setting [1] worked out at 21.2 nM and the “apparent Kd” value under setting [2] is 125 nM.
The corresponding values for “AAAUAGCAUGAGGAUAUUGGACUGGAUUCAGUACGAGAAGGCAUGACAUGAGGAUCACCCAUGUUUUGUUGGGA” are 51.7 nM and 202 nM.
In the same order, the values of “GUGUACGGAGGAUAUAUGUGGGCAGGCUGACCUGCAGCUUCACAUGAGGAUCACCCAUGUAGAAGGCUGUGCAC” are 22.2 nM and 92.9 nM.
The corresponding values for “UUAGCGUAGGUAAGGAUAUGCUGGUCUAAUGAUCAGCAGAAGGUACAUGAGGAUCACCCAUGUGGAUUCGUUAU” are 18.5 nM and 37 nM.
In the case of “GGACCGUGCAGAGUUCGCGGUCGGCAGGAUAUGACAUGAGGAUCACCCAUGUGAACUCCAUUGGGUCAGAAGGGCCACGACACA”, the “apparent Kd” value under setting [1] worked out at 19.8 nM and the “apparent Kd” value under setting [2] was found to be 78 nM.
For the sequence “CGUGAACAUGAGGAUCACCCAUGUGAAAAACAUAGAGGAUAUGUCACGUGAGUGUAAAAGACAGAAGGCUAUCGUG”, the “apparent Kd” value worked out at 85.4 nM under setting [3] and 43 nM under setting [4].
Regarding “AUUUUGUGAGGAUAUCAGGUGUGCUAGCGUACUGGUACAUCUGAGAAGGCACAUGAGGAUCACCCAUGUUUAUU”, the “apparent Kd” value under setting [1] came to 26.6 nM and the “apparent Kd” value under setting [2] stood at 60 nM.
As for “GUGCACACUCGAGGAUAUCGGAGAGUUCUCCUUCGAGAAGGCGAUUCGUGCCGUGUUAUUCUGGACAUGAGGAUCACCCAUGUG”, the “apparent Kd” value is, setting by setting: under setting [3], 84.2 nM; under setting [4], 32.4 nM.
As for “CCAUAAAAGAUCCAAAAUUACAACAUGAGGAUCACCCAUGUGCAGGAUAUCGUGAAAGUAAAAUACGAGAAGGGCAAAAACUGC”, the “apparent Kd” value runs as follows: under setting [1], 440 nM; under setting [2], 454 nM.
On to “AAUAACAGAGGAUAUACUAUUUUAUGUGUUUGUUGUUUUGAACAUGAGGAUCACCCAUGUAGAAGGCUGAAUAA”, for which the “apparent Kd” value reads like this: under setting [1], 22.6 nM; under setting [2], 25.6 nM.
